Reference: ChEMBL document CHEMBL2417508, “Synthesis and evaluation of a 125I-labeled iminodihydroquinoline-derived tracer for imaging of voltage-gated sodium channels” (Bioorg Med Chem Lett, 2013)

Legend:
[1] = Binding affinity to voltage-gated sodium channel in rat brain synaptosomal membranes; type: cell membranes
Rattus norvegicus = organism: Rattus norvegicus; assay: Binding affinity to voltage-gated sodium channel in rat brain synaptosomal membranes relative to control; type: cell membranes
[2] = Inhibition of voltage-gated sodium channel in rat brain homogenate; type: tissue-based
Outline: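 Radioligand displacement of [3H]batrachotoxin binding was measured in rat brain homogenates, and IC50 was derived.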

[3] = biological target: Sodium channel protein type 2 subunit alpha (Rattus norvegicus, UniProt P04775); assay: Inhibition of rat brain voltage-gated sodium channel subunit alpha Nav1.2-mediated current expressed in CHO cells; type: cell-based
Sequence of Sodium channel protein type 2 subunit alpha (P04775 whole entry): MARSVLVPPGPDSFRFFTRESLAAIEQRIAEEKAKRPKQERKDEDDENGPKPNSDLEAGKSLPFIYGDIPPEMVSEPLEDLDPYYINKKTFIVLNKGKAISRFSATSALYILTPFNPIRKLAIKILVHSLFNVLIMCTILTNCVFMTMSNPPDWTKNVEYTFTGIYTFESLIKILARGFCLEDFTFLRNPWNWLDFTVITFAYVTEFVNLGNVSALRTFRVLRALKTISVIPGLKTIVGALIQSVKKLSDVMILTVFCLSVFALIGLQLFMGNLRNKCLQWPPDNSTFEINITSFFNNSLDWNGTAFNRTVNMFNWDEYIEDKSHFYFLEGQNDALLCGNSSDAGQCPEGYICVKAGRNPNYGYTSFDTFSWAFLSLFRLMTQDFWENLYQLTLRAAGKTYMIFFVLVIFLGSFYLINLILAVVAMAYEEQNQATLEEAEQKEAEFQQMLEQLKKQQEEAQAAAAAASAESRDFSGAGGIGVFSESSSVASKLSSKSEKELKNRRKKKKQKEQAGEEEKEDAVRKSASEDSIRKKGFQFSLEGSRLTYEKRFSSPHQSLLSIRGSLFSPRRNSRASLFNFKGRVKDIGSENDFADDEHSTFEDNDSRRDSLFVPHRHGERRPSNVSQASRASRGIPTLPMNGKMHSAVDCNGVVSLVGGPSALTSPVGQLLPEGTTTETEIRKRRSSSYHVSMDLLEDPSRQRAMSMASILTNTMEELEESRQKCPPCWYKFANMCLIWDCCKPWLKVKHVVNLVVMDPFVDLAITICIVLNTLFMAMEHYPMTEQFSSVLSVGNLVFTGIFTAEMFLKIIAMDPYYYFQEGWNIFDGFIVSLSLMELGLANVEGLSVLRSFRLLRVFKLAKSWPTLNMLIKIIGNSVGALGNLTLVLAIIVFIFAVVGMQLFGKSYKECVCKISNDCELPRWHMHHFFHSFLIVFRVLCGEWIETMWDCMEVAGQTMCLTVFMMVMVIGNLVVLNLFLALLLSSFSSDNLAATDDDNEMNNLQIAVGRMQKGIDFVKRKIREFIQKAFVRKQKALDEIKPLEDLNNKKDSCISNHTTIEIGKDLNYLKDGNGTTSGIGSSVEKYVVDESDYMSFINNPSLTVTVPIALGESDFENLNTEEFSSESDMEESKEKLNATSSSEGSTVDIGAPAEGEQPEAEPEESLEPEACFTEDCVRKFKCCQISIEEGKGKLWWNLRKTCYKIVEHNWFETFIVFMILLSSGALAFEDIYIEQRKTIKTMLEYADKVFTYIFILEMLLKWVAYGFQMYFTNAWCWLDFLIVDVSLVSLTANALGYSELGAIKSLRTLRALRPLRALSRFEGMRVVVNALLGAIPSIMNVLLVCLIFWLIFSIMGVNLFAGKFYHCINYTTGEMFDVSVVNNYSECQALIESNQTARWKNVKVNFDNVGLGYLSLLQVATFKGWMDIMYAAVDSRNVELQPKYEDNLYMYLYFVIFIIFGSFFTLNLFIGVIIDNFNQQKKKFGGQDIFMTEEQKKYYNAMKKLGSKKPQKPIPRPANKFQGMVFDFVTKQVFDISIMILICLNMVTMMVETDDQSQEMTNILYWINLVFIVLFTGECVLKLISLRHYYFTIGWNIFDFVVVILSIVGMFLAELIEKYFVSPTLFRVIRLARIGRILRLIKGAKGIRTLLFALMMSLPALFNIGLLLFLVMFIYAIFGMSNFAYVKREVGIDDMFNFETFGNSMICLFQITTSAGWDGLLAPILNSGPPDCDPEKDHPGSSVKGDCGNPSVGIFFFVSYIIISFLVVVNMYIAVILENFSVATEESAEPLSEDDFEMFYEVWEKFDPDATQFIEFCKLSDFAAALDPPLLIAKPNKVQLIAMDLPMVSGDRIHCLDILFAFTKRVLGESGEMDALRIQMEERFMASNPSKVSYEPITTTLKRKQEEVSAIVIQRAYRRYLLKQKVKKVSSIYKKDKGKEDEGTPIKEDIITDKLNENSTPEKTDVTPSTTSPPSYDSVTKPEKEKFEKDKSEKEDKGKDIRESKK

Kd [1]: 2.2 nM
Bmax (Rattus norvegicus): 5.4 pmol/mg
IC50 [2]: 8.1 nM
IC50 [3]: 9 nM
Compound: CCCCC/N=c1\ccn(Cc2ccccc2)c2cc(Cl)ccc12
